An excerpt weighted towards active compounds, which were near 0.9% of everything screened.
RGS8-Gao reg: modulates binding of RGS8 to human Galphao. AID 1423. response (percent of control binding), % at 10 µM. multiplexed bead flow cytometry; actives lie on both sides. P09471. hit rate 0.34% among 220,000; in the data active means response below about 60% or above about 140%; inactive means in between;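 further: Galphao activated as the GDP aluminium fluoride complex binding bead-coupled RGS8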
RGS16-Gao HTS: modulates binding between human RGS16 and Galphao; hit rate 0.38% among 220,000; binding response (% of control), % at 10 µM; bead-based flow cytometry RGS16-Galphao binding, fluorescence; actives lie on both sides; O15492+P09471;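 further: Galphao activated by GDP with aluminum fluoride before binding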
ABCB1 inh: human ABCB1 inhibition, ABCG2 as counter-screen; P08183; CCRF-Adr cells, JC-1 efflux, flow cytometry; inhibition, % at 6.6 µM; hit rate 0.067% among 190,000; in the data active means inhibition above about 40%;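 further: 0% = vehicle and 100% = reference inhibitor; higher value means more JC-1 retained so stronger ABCB1 efflux block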
ABCG2 inh: human ABCG2 inhibition, ABCB1 as counter-screen | hit rate 0.1% among 190,000 | IgMXP3 cells, JC-1 efflux, flow cytometry | Q9UNQ0 | inhibition, % at 6.6 µM;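 active means inhibition above 80%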;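 further: 0% = DMSO and 100% = nicardipine control wells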
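Assay system – ABCG2 IgMXP3 and barcoded ABCB1 CCRF-Adr cell mix · Input – 3 million cells/mL in well · Reagent – JC-1 fluorescent substrate · Compound – single test compound dose, 6.6 µM final · Timing – 10 min exposure at 25 °C with rotation, no wash · Detection – flow cytometry of retained JC-1 fluorescence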
RGS7-Gao reg: modulates binding of RGS7 to human Galphao; binding response (% of control), % at 10 µM; AID 1439; P09471; hit rate 0.35% among 220,000; Multiplexed bead flow cytometry; actives lie on both sides; in the data active means binding response below about 49% or above about 150%; inconclusive means no clear call, values can overlap the other calls; inactive means in between;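 further: fluorescent Galphao held in activated GDP-AlF4 state binding bead-coupled RGS7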
RGS4-Gao reg: modulates binding of RGS4 to human Galphao | P09471 | Multiplexed bead flow cytometry; actives lie on both sides | binding response (% of control), % at 10 µM | hit rate 0.33% among 220,000 | AID 1415; in the data active means binding response below about 49% or above about 150%; inactive means in between;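 further: fluorescent Galphao activated with aluminum fluoride binding bead-coupled RGS4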
RGS4-Gao HTS: modulates binding between human RGS4 and Galphao | hit rate 99% among 1,600 | shares compounds with RGS16-Gao HTS | multiplexed bead flow cytometry, RGS–Galpha-o binding | RGS4–Galpha-o binding response, % at 10 µM;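 further: fluorescently labeled Galpha-o bound to GDP with aluminium fluoride binding biotinylated RGS beads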
Avidin counter: counter-screen: compounds disrupting biotin binding to avidin beads; shares compounds with RGS16-Gao HTS; streptavidin beads, fluorescein-biotin binding, flow cytometry; inhibition, % at 10 µM; 1,700 tested, under 10 active; AID 1783;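 active means inhibition above 50%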;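 further: median green fluorescence of gated singlet beads compared with DMSO control wells; 0% = DMSO wells and 100% = complete loss of bead fluorescence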
RGS8-Gao confirm: RGS8-Galphao interaction regulation, single point confirmation. binding response (% of control), % at 10 µM. bead-based flow cytometry RGS8-Galphao binding, fluorescence; actives lie on both sides. shares compounds with RGS16-Gao HTS. hit rate 3% among 1,700; in the data active means binding response below about 72% or above about 130%; inactive means in between;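 further: Galphao activated as GDP AlF4 complex before binding bead RGS8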
RGS7-Gao single: confirmation of regulators of human RGS7-Galphao interaction; hit rate 7.8% among 1,700; shares compounds with RGS16-Gao HTS; bead-based flow cytometry RGS7-Galphao binding; actives lie on both sides; response (percent of control binding), % at 10 µM; in the data active means response below about 75% or above about 130%; inactive means in between;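 further: fluorescent Galphao activated with GDP and aluminum fluoride binding bead-coupled RGS7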
RGS16-Gao conf: RGS16-Galphao interaction regulation, single point confirmation; shares compounds with RGS16-Gao HTS; bead-based flow cytometry, RGS16-Galphao binding; actives lie on both sides; response (% of control binding), % at 10 µM; hit rate 4% among 1,700; AID 1838; in the data active means response below about 74% or above about 130%; inactive means in between;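 further: Galphao activated as the GDP aluminium fluoride complex binding bead-coupled RGS16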
RGS4-Gao confirm: RGS4-Galphao interaction regulation, single point confirmation | shares compounds with RGS16-Gao HTS | RGS4-Galphao binding, multiplexed bead flow cytometry; actives lie on both sides | binding response (% of control), % at 10 µM | hit rate 4% among 1,700 | AID 1840; in the data active means binding response below about 74% or above about 130%; inactive means in between
RGS19-Gao conf: RGS19-Galphao interaction regulation, single point confirmation; shares compounds with RGS16-Gao HTS; response (percent of control binding), % at 10 µM; AID 1841; hit rate 5% among 1,700; bead-based flow cytometry RGS19-Galphao binding; actives lie on both sides; in the data active means response below about 50% or above about 160%; inactive means in between;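 further: 100% = no compound control and 0% = blank background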
Active calls of the source: *; i = inactive; ? = inconclusive; · = not tested or not shown; [ ] = remark or other dose. Unless noted, how the calls were made is not given here.

SMILES	RGS8-Gao reg	RGS16-Gao HTS	ABCB1 inh	ABCG2 inh	RGS7-Gao reg	RGS4-Gao reg	Avidin counter	RGS8-Gao confirm	RGS7-Gao single	RGS16-Gao conf	RGS4-Gao confirm	RGS19-Gao conf	others
Cc1ccc(C(=O)CNc2ccc(Cl)cc2)cc1	103	104	0	4	107	103	·	·	·	·	·	·
CCOc1ccc(NC(=O)CC(NCc2ccccn2)C(=O)O)cc1 (configuration not stated)	97	96	1	1	96	98	·	·	·	·	·	·
O=C(O)CNC(=O)c1ccccc1Br	95	77	-1	-6	94	95	·	·	·	·	·	·
CCN1CC(CNCc2cn(-c3ccc(OC)cc3)nc2-c2ccccc2Cl)CC1=O (configuration not stated)	57*	43	1	4	39*	48*	0	99	84	96	88	100
NC(=O)c1ccc(NC(=O)CN2CCN(c3ccc(Cl)cc3)CC2)cc1	36*	29	0	0	34*	38*	0	103	102	103	104	109
CCCOc1cc(C)c(S(=O)(=O)NC2CC(C)(C)NC(C)(C)C2)cc1C	100	96	0	16	102	99	·	·	·	·	·	·
COc1cc2cc(Oc3ccc4ccc(=O)oc4c3)c(=O)oc2cc1O	101	101	0	0	98	102	·	·	·	·	·	·
Cc1c(Cl)cccc1NC(=S)N1CCN(Cc2ccccc2)CC1	126	226	0	0	110	107	2	102	106	101	101	93
CCc1ccccc1NCC(=O)Nc1ccc(Cl)c(C(F)(F)F)c1	76	20*	0	0	92	94	-3	114	101	114	103	96	RGS4-Gao HTS=94*
CCOC(=O)c1c(NC(=O)CN2C(=O)NC(C)(c3ccc(Cl)cc3)C2=O)sc(C(=O)NC)c1C (configuration not stated)	108	115	1	-1	106	105	·	·	·	·	·	·
CCn1c(C)cc(/C=C2\SC(=O)N(CC(=O)Nc3ccc(C)c(C)c3)C2=O)c1C	6.0*	-95*	0	-1	-28*	-95*	-1	100	92	97	98	96
O=C(/C(C=Nc1cccc(C(F)(F)F)c1)=C(/O)c1ccco1)C(F)(F)F	64	2.5*	0	0	81	87	2	105	112	111	109	108	RGS4-Gao HTS=87*
Cc1ccc(N(CC(=O)N2CCN(C3CCCCC3)CC2)S(=O)(=O)c2cccnc2)cc1	135	260*[activator]	0	2	108	109	·	·	·	·	·	·	RGS4-Gao HTS=109*
Cc1ccc(/C=c2/sc3nnc(-c4ccccc4Cl)n3c2=O)o1	99	104	2	58	101	100	·	·	·	·	·	·
CC(C)CCN1CCN(Cc2nc3c(s2)CCCC3)CC1CCO (configuration not stated)	38*	30	0	1	27*	40*	-1	115	110	117	103	105
CN1CCN(CCCNC(=O)c2ccc3c(c2)N(Cc2ccccc2)CCS3)CC1	145*[activator]	140	1	0	134	142	0	102	105	102	102	105	RGS4-Gao HTS=142*
Cc1ccc(-c2n[nH]c(=S)n2/N=C/c2ccncc2)cc1	99	100	0	3	102	99	·	·	·	·	·	·
CCC1CCCCN1C(=O)COc1c(Br)cc(Br)c2cccnc12 (configuration not stated)	100	98	1	5	100	101	·	·	·	·	·	·
Cc1ccc(S(=O)(=O)Nc2cnn(-c3ccccc3)c(=O)c2Cl)cc1	101	106	0	-1	106	106	·	·	·	·	·	·
O=c1ccc2cc(O)c(O)cc2o1	59*	38	-1	-2	58	57	2	94	91	91	89	86	RGS4-Gao HTS=57*
O=C(NC(Cc1ccccc1)C(=O)NCc1ccccn1)c1ccco1 (configuration not stated)	·	·	0	0	·	·	-1	100	100	101	101	81
Cc1cccc(NCc2cc(Cl)cc(Cl)c2O)n1	102	323*[activator]	1	6	278*[activator]	274*[activator]	0	108	86	111	95	70
C/C(=N/NC(=O)CNc1ccc(C)cc1)c1ccc(Cl)cc1	·	·	0	0	·	·	3	102	106	100	100	107
CCCCNC(=O)CN(c1cccc(F)c1)S(C)(=O)=O	101	101	0	1	95	100	·	·	·	·	·	·
COc1cc(CCC(=O)NNC(=O)c2ccc(C)cc2)cc(OC)c1OC	96	95	1	4	?	95	·	·	·	·	·	·
SMILES	RGS8-Gao reg	RGS16-Gao HTS	ABCB1 inh	ABCG2 inh	RGS7-Gao reg	RGS4-Gao reg	Avidin counter	RGS8-Gao confirm	RGS7-Gao single	RGS16-Gao conf	RGS4-Gao confirm	RGS19-Gao conf	others
COC(=O)C(F)(F)Sc1c(C)[nH]c2ccccc12	111	117	1	5	158*[activator]	119	0	104	100	102	102	102	RGS4-Gao HTS=119*
c1ccc(-c2nccnc2-c2ccccc2)cc1	104	108	·	·	?	103	·	·	·	·	·	·
Cc1cccc(N2CCN(C(=O)c3cn4ccccc4n3)CC2C)c1 (configuration not stated)	102	103	1	2	107	103	·	·	·	·	·	·
S=C(Nc1ccccc1Cl)N1CCN(Cc2ccccc2)CC1	107	113	·	8	110	109	·	·	·	·	·	·
O=C(Cn1nnc(-c2cc(C(F)(F)F)cc(C(F)(F)F)c2)n1)NNC(=S)Nc1ccc(Cl)cc1	145*[activator]	169	·	·	?	185*[activator]	0	103	108	106	108	98
CCCNC(=O)CN(c1cccc(F)c1)S(C)(=O)=O	155*[activator]	282	0	7	117	126	2	103	106	103	102	108	RGS4-Gao HTS=126*
CC(C)CNC(=O)COC(=O)c1ccccc1SCC(=O)NCC(C)C	103	102	0	0	100	98	·	·	·	·	·	·
COc1ccc(-c2nc(N)c(C#N)c(-c3cccnc3)c2C)cc1	97	96	·	·	?	95	·	·	·	·	·	·

From PubChem
